From ChEMBL document CHEMBL1147465, “Nucleic acid-binding ligands identify new mechanisms to inhibit telomerase” (Bioorg Med Chem Lett, 2004)

Key:
Tetrahymena thermophila [1] = experiment: Inhibition of telomerase after assembly using recombinant Tetraymena thermophilia TR and TERT at 50 uM
Euplotes aediculatus = experiment: Inhibition of purified telomerase of Euplotes aediculatus at 50 uM
Outline: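 Endogenous telomerase purified from E. aediculatus, tested in a direct activity assay with inhibitor at 50 µM.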

Tetrahymena thermophila [2] = experiment: Inhibition of telomerase before assembly using recombinant Tetraymena thermophilia TR and TERT at 50 uM
[3] = target: Telomerase reverse transcriptase (Homo sapiens) (UniProt O14746); experiment: Inhibition of human telomerase after assembly using recombinant hTR and hTERT at 50 uM
Chain of Telomerase reverse transcriptase (Homo sapiens) (O14746 whole entry): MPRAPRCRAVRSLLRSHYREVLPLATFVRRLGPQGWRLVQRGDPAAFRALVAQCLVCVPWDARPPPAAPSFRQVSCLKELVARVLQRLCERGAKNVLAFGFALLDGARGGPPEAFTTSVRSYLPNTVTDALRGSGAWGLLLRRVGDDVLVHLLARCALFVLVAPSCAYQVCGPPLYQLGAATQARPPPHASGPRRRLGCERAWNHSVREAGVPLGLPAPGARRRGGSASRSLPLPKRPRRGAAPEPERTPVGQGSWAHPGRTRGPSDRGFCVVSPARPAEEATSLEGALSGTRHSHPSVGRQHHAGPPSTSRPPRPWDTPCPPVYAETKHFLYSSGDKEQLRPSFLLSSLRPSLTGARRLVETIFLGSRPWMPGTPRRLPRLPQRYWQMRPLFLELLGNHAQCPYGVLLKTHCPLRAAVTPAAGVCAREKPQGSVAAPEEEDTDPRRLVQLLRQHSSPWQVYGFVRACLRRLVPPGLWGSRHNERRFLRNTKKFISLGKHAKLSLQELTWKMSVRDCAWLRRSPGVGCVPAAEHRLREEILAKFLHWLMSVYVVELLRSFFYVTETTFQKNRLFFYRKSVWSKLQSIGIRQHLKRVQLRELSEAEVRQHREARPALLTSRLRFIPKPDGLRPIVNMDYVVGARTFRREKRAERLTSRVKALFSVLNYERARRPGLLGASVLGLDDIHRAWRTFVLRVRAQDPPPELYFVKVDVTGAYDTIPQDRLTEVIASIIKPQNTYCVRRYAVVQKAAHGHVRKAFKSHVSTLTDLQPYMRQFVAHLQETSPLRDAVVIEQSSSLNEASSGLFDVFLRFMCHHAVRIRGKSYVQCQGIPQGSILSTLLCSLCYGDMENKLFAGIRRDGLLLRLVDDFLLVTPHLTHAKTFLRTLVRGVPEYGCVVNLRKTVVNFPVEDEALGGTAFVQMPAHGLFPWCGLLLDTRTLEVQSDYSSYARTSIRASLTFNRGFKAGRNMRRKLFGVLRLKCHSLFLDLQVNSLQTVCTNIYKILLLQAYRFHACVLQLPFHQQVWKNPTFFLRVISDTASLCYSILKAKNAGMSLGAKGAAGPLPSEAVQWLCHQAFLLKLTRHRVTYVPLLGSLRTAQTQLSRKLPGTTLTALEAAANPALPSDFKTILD
Outline: (§1)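 Telomerase reconstituted from in vitro transcribed hTR and hTERT translated in vitro in rabbit reticulocyte lysate. Line 2: ligand added to hTR plus hTERT before a 90 min assembly incubation in lysate. Line 1: ligand added to telomerase already assembled in lysate.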

[4] = target: Telomerase reverse transcriptase (Homo sapiens) (UniProt O14746); experiment: Inhibition of human telomerase before assembly using recombinant hTR and hTERT at 50 uM; outline: as §1

Row | Compound | inhibition (Tetrahymena thermophila [1]) | inhibition (Euplotes aediculatus) | inhibition (Tetrahymena thermophila [2]) | inhibition [3] | inhibition [4]
1 | N=C(N)c1ccc(-c2cc3ccc(C(=N)N)cc3[nH]2)cc1 | 70% | 0% | 70% | 72% | 90%
2 | CN(C)[C@@H]1C(O)=C(C(N)=O)C(=O)[C@@]2(O)C(O)=C3C(=O)c4c(O)cccc4[C@@](C)(O)[C@H]3C[C@@H]12 | 0% | 0% | 0% | – | 10%
3 | CN[C@@H]1[C@H](O)[C@H](NC)[C@H]2O[C@@]3(O)C(=O)C[C@@H](C)O[C@H]3O[C@@H]2[C@H]1O | 0% | 0% | 0% | – | 0%
4 | Nc1ccc2cc3ccc(N)cc3nc2c1 | 90% | 52% | 90% | 90% | 95%
5 | CN[C@@H]1[C@@H](O[C@H]2O[C@H](CO)[C@@H](N)[C@H](O)[C@H]2O)OC2C[C@@H](N)[C@@H](O[C@H]3[C@H](O)[C@@H](O)[C@H](N)C[C@@H]3N)OC2[C@@H]1O (some centres undefined) | 0% | 0% | 0% | – | 30%
6 | NCC[C@H](O)C(=O)N[C@@H]1C[C@H](N)[C@@H](O[C@H]2O[C@H](CN)[C@@H](O)[C@H](O)[C@H]2O)[C@H](O)[C@H]1O[C@H]1O[C@H](CO)[C@@H](O)[C@H](N)[C@H]1O | 0% | 0% | 0% | – | 25%
7 | NC[C@@H]1O[C@H](O[C@H]2[C@@H](O)[C@H](O[C@@H]3[C@@H](O)[C@H](N)C[C@H](N)[C@H]3O[C@H]3O[C@H](CO)[C@@H](O)C[C@H]3N)O[C@@H]2CO)[C@H](N)[C@@H](O)[C@@H]1O[C@H]1O[C@H](CO)[C@@H](O)[C@H](O)[C@@H]1O | 0% | 10% | 0% | 12% | 50%
8 | GENTAMICIN | 0% | 0% | 0% | 19% | 64%
9 | NC[C@@H]1O[C@H](O[C@H]2[C@@H](O)[C@H](O[C@@H]3[C@@H](O)[C@H](N)C[C@H](N)[C@H]3O[C@H]3O[C@H](CO)[C@@H](O)[C@H](O)[C@H]3N)O[C@@H]2CO)[C@H](N)[C@@H](O)[C@@H]1O | 0% | 0% | 0% | 29% | 60%
10 | CN[C@@H]1C[C@H](N)[C@@H](O)[C@H](O[C@H]2O[C@H](CO)[C@H](O)[C@@H]3O[C@@]4(O[C@@H]23)O[C@H]([C@H](N)CO)[C@H](O)[C@H](O)[C@H]4O)[C@H]1O | 0% | 0% | 0% | – | 0%
11 | Cn1cc(NC(=O)c2cc(NC(=O)c3cc(NC=O)cn3C)cn2C)cc1C(=O)NCCC(=N)N | 0% | 75% | 0% | – | 10%
12 | CN1CCN(c2ccc3[nH]c(-c4ccc5[nH]c(-c6ccc(O)cc6)nc5c4)nc3c2)CC1 | 15% | 86% | 50% | 34% | 81%
13 | CCN(CC)CCCC(C)Nc1c2ccc(Cl)cc2nc2ccc(OC)cc12 (centres undefined) | 80% | 75% | 93% | 50% | 82%
